# BindingDB's records for doi:10.1021/jm960074e (National Cancer Institute-Bethesda, 1996)
# Biological target: Integrase (Human immunodeficiency virus 1, UniProt Q7ZJM1)
# Test: Inhibitory activity against HIV-1 integrase
# Method in brief: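 Purified recombinant wild-type HIV-1 integrase, 200 nM final, preincubated with inhibitor for 30 min at 30 °C. Buffer: 25 mM MOPS pH 7.2, 7.5 mM MnCl2, 50 mM NaCl, 10% DMSO, 10% glycerol, BSA, DTT, 2-mercaptoethanol. Then 20 nM 5'-32P-labeled 21mer U5 duplex added for 60 min. Products run on denaturing 20% polyacrylamide gel and quantified by phosphorimager.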
# Integrase, sequence (Q7ZJM1 whole entry): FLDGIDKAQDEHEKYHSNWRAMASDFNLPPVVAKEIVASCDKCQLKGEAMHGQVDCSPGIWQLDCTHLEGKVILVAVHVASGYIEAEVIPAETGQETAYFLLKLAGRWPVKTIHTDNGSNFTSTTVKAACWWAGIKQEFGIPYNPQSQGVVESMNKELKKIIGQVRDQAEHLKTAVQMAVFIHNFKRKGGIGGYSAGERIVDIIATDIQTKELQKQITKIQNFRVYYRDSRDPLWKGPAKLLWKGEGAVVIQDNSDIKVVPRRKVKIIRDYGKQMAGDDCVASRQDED
row,Structure (SMILES),IC50 [µM]
1,"O=C1C(=O)c2ccccc2C(=O)C1=C(c1ccc(Cl)cc1)c1c(O)c(O)c2ccccc2c1O [2-[4-chlorophenyl(3-hydroxy-1,4-dioxo-1,4-dihydro-2-naphthalenyl)methyl]-3-hydroxy-1,4-dihydro-1,4-naphthalenedione]",> 100
2,"CCOc1ccc(C(=C2C(=O)C(=O)c3ccccc3C2=O)c2c(O)c(O)c3ccccc3c2O)cc1OC [2-[4-ethoxy-3-methoxyphenyl(3-hydroxy-1,4-dioxo-1,4-dihydro-2-naphthalenyl)methyl]-3-hydroxy-1,4-dihydro-1,4-naphthalenedione]",100
3,"CC(=C1C(=O)C(=O)c2ccccc2C1=O)c1c(O)c(O)c2ccccc2c1O [2-hydroxy-3-[1-(3-hydroxy-1,4-dioxo-1,4-dihydro-2-naphthalenyl)ethyl]-1,4-dihydro-1,4-naphthalenedione]",> 100
4,CC(=O)c1cccc(NC(=O)C(=O)c2c(O)c3ccccc3oc2=O)c1 [N-(3-Acetyl-phenyl)-2-(4-hydroxy-2-oxo-2H-chromen-3-yl)-2-oxo-acetamide],> 100
5,O=C1Oc2ccccc2C(O)C1Cc1c(O)c2ccccc2oc1=O (stereo not given) [NSC-41834],> 100
6,CN(C)c1ccc(C(=C2C(=O)C(=O)c3ccccc3C2=O)c2c(O)c(O)c3ccccc3c2O)cc1 [NSC-92203],> 100
7,O=C1C(=O)C(Sc2ccccc2)C(=O)c2ccccc21 (stereo not given) [NSC-108029],> 100
8,COc1cc(C(=C2C(=O)C(=O)c3ccccc3C2=O)c2c(O)c(O)c3ccccc3c2O)cc(OC)c1OC [NSC-117278],> 100
9,O=C(c1cccc([N+](=O)[O-])c1)c1c(O)c2ccccc2oc1=O [NSC-133800],> 100
10,Cc1ccc(S(=O)(=O)NN=C(CCN2CCCC2)CC(c2ccccc2)c2c(O)c3ccccc3oc2=O)cc1 (stereo not given) [NSC-647410],> 100
